pIC50, pKi: −log10 of the molar value.
What was measured:
Thioredoxin reductase [1] = target: T1, Thioredoxin reductase (Homo sapiens, UniProt Q16881+Q9NNW7+Q86VQ6); experiment: Inhibitory concentration against wild type human thioredoxin reductase; assay type: protein assay
Method in brief: (§1)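 Placental wt-hTrxR (5 nM) preincubated 10 min at 25 °C with 200 μM NADPH and inhibitor (from 10 mM DMF stock) in 100 mM potassium phosphate, 2 mM EDTA, pH 7.4. Started with 3 mM DTNB; TNB formation read at 412 nm. DMF controls. IC50 from dose–response curves, mean of at least three determinations.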

Thioredoxin reductase [2] = target: T1, Thioredoxin reductase; experiment: Inhibitory concentration against wild type human thioredoxin reductase (5 nM) pre-incubated for 10 min at 25 degree C in buffer in the presence of 200 uM NADPH; assay type: protein assay; method in brief: as §1
Thioredoxin reductase [3] = target: T1, Thioredoxin reductase; experiment: Inhibitory concentration against wild type mutant human thioredoxin reductase (hTrxRdelta-16) pre-incubated for 10 min at 25 degree C in buffer in the presence of 200 uM NADPH; assay type: protein assay
Method in brief: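 Truncated recombinant hTrxRΔ-16 preincubated 10 min at 25 °C with 200 μM NADPH and inhibitor in potassium phosphate/EDTA buffer, pH 7.4. Reaction started with 3 mM DTNB; TNB formation read at 412 nm. DMF controls. IC50 from dose–response curves.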

SK-MEL-25 [4] = experiment: Inhibitory concentration against SK-MEL-25 cell line; assay type: functional, cell-based, Homo sapiens
Method in brief: (§2)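 Human tumour lines grown in DMEM at 37 °C under 5% CO2, seeded in 96-well plates. Dosed next day in quadruplicate with 1:2 serial dilutions, 50 to 0.8 μg/mL; platinum complexes from DMF stock, cisplatin in water. After 96 h cells fixed in 3% formaldehyde and stained with 1% crystal violet, absorbance at 595 nm. For MCF-7 the dye was eluted with ethanol/1% acetic acid before reading. IC50 from fitted dose–response curves.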

Thioredoxin reductase [5] = target: T1, Thioredoxin reductase; experiment: Inhibitory concentration against wild type mutant human thioredoxin reductase (Sec498Cys) (1.3 uM) pre-incubated for 10 min at 25 degree C in buffer in the presence of 100 uM NADPH; assay type: protein assay
Method in brief: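 Recombinant hTrxR Sec498Cys (1.3 μM) preincubated 10 min at 25 °C with 100 μM NADPH and inhibitor in potassium phosphate/EDTA buffer, pH 7.4. Reaction started with 20 μM hTrxC72S; NADPH oxidation read at 340 nm. DMF controls. IC50 from dose–response curves, at least three determinations.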

MCF7 [6] = experiment: Inhibitory concentration against MCF-7 cell line; assay type: functional, cell-based, Homo sapiens; method in brief: as §2
Thioredoxin reductase [7] = target: T1, Thioredoxin reductase; experiment: Inhibitory concentration against wild type human thioredoxin reductase (30 nM) pre-incubated for 10 min at 25 degree C in phosphate buffer in the presence of 100 uM NADPH; assay type: protein assay
Method in brief: as §1, with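 “(30” for “(5”, “100” for “200”, “20 μM hTrxC72S; NADPH oxidation” for “3 mM DTNB; TNB formation”, “340” for “412”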

Thioredoxin reductase [8] = target: T1, Thioredoxin reductase; experiment: Inhibitory concentration against wild type mutant human thioredoxin reductase (Sec498Cys) (100 nM) pre-incubated for 10 min at 25 degree C in buffer in the presence of 200 uM NADPH; assay type: protein assay
Method in brief: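 Recombinant hTrxR Sec498Cys (100 nM) preincubated 10 min at 25 °C with 200 μM NADPH and inhibitor in potassium phosphate/EDTA buffer, pH 7.4. Started with 3 mM DTNB; absorbance read at 412 nm. DMF controls. IC50 from dose–response curves, mean of at least three determinations.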

Calu-6 [9] = experiment: Inhibitory concentration against Calu-6 cell line; assay type: functional, cell-based, Homo sapiens; method in brief: as §2
Thioredoxin reductase [10] = target: T1, Thioredoxin reductase; experiment: Inhibitory concentration agains human thioredoxin reductase; assay type: protein assay
Method in brief: (§3)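 Human TrxR purified from placenta, 5 nM in the DTNB assay or 30 nM in the Trx assay. Enzyme was preincubated 10 min at 25 °C in 100 mM potassium phosphate, 2 mM EDTA, pH 7.4, with NADPH and inhibitor (DMF stock; DMF controls). DTNB assay: 200 μM NADPH, started with 3 mM DTNB, A412. Trx assay: 100 μM NADPH, started with 20 μM hTrxC72S, A340. IC50 from dose–response curves, ≥3 determinations.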

[11] = target: T2, Glutathione reductase, mitochondrial (Homo sapiens, UniProt P00390); experiment: Inhibitory concentration against human glutathione reductase
T2 sequence (P00390 whole entry): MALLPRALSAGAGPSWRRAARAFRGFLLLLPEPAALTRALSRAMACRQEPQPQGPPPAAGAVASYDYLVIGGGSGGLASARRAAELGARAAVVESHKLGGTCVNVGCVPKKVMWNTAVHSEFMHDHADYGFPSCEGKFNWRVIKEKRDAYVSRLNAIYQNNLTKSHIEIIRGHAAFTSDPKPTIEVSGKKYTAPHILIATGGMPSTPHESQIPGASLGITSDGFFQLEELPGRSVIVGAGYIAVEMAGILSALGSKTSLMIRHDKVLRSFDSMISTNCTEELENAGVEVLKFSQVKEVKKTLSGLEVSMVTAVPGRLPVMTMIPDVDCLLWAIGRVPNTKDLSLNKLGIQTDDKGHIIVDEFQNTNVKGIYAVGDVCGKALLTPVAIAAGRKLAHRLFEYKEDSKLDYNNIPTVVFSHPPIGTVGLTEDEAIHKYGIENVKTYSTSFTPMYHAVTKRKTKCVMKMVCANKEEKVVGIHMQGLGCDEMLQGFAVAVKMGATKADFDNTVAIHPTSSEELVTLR

Thioredoxin reductase [12] = target: T1, Thioredoxin reductase; experiment: Inhibitory concentration (25 uM) against human thioredoxin reductase; assay type: protein assay
Method in brief: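 Placental hTrxR screen in 100 mM sodium phosphate, 2 mM EDTA, pH 7.0. Mix held 500 μM NADPH, 200 μM DTNBA and 25 μM inhibitor. Reaction started with native enzyme. Thionitrobenzamide formation read at 416 nm over time, with and without inhibitor.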

Thioredoxin reductase [13] = target: T1, Thioredoxin reductase; experiment: Inhibitory concentration against human thioredoxin reductase; assay type: protein assay; method in brief: as §3
SK-MEL-25 [14] = experiment: Ratio of inhibition by compound against SK-MEL-25 cell line to inhibition by cisPt against SK-MEL-25 cell line; assay type: functional, cell-based; conditions: Homo sapiens
Method in brief: (§4)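 Cytotoxicity in DMEM at 37 °C, 5% CO2, quadruplicate 1:2 dilutions (50 to 0.8 μg/mL), 96 h, crystal violet read at 595 nm. Value is the ratio of the complex IC50 to the cisplatin IC50 measured on the same line.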

MCF7 [15] = experiment: Ratio of inhibition by compound against MCF-7 cell line to inhibition by cisPt against MCF-7 cell line; assay type: functional, cell-based; conditions: Homo sapiens; method in brief: as §4
Calu-6 [16] = experiment: Ratio of inhibition by compound against Calu-6 cell line to inhibition by cisPt against Calu-6 cell line; assay type: functional, cell-based; conditions: Homo sapiens; method in brief: as §4

## 2-(2-Amino-ethylamino)-N-(7-{2-[N'-(5-nitro-furan-2-carbonyl)-hydrazino]-2-oxo-ethyl}-naphthalen-2-yl)-acetamide; compound with GENERIC INORGANIC NEUTRAL COMPONENT [listing 1 of 2 here]
Thioredoxin reductase [1]
  pKi: 6.56
Thioredoxin reductase [2]
  pIC50: 6.96
Thioredoxin reductase [3]
  pIC50: 3.84
SK-MEL-25 [4]
  pIC50: 4.82
Thioredoxin reductase [5]
  pIC50: 4.42
MCF7 [6]
  pIC50: 4.27
Thioredoxin reductase [7]
  pIC50: 6.92
Thioredoxin reductase [8]
  pIC50: 3.89
Calu-6 [9]
  pIC50: 4.56

## O=C1C=CC(=O)c2c(O)ccc(O)c21 [NAPHTHAZALIN]
Thioredoxin reductase [10]
  IC50: 20 µM

## O=C(Cc1ccc2ccccc2c1)NNC(=O)c1ccc([N+](=O)[O-])o1
[11]
  pIC50: 5.39
Thioredoxin reductase [2]
  pIC50: 4.74
Thioredoxin reductase [12]
  IC50: 16 µM
Thioredoxin reductase [3]
  pIC50: 3.67

## O=C1C=CC(=Nc2cc(Cl)c(O)c(Cl)c2)C=C1 [DICHLOROPHENOL INDOPHENOL]
Thioredoxin reductase [13]
  IC50: 25 µM

## 2-(2-Amino-ethylamino)-N-(7-{2-[N'-(5-nitro-furan-2-carbonyl)-hydrazino]-2-oxo-ethyl}-naphthalen-2-yl)-acetamide; compound with GENERIC INORGANIC NEUTRAL COMPONENT [listing 2 of 2 here]
SK-MEL-25 [14]
  Ratio: 3
MCF7 [15]
  Ratio: 0.8
Calu-6 [16]
  Ratio: 15.3
